Most compounds without a hit are left out; they make up all but 3.6% or so of the library.
T cruzi inh = inhibitors of intracellular T. cruzi growth, primary screen, luminescence, NIH3T3 host cells. inhibition, % (no concentration beside the values). hit rate 1.4% among 300,000. AID 1885, 2009. T. cruzi beta-gal in NIH3T3, 90 h;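 active = mean inhibition across valid replicates above about 55%, limit read from the data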;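 note: signal also drops with host cell toxicity which is not excluded here; higher percent means less beta-gal luminescence so fewer parasites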
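Assay system: NIH/3T3 host cells with β-galactosidase reporter T. cruzi; input: 5,000 host fibroblasts per well; compound: single 50 nL compound addition per well in DMSO; timing: ≥90 h infection period, 3 h prior cell attachment; measured by: GalScreen β-gal luminescence, detergent lysis, 60 min; evaluation: percent inhibition of parasite-derived β-gal signal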
CSC inhib = cancer stem cell viability inhibitors, primary screen, luminescence | cancer stem cell-like cells viability | inhibition, % at 7.5 µM | hit rate 1.1% among 300,000 | AID 2717, 2010; in the data active = inhibition above about 75%; tested in HMLE shEcad cells
SKKanGAS inh = S. pyogenes SKKanGAS growth inhibitors in kanamycin, primary screen, streptokinase expression inhibitor project, SKKanGAS strain, BacTiter-Glo luminescence; 6 h; inhibition, % at 7.5 µM; hit rate 1.3% among 300,000;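 active = mean replicate score, as percent of positive control median, at least 50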;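 note: strain carries kanamycin resistance gene driven by streptokinase promoter and grows in 40 µg/ml kanamycin; loss of luminescence reflects streptokinase promoter inhibition or plain growth inhibition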
Beta cell apopt = inhibitors of cytokine-induced beta cell apoptosis, primary screen, luminescence | INS-1E cytokine-induced death, ATP luminescence, 48 h; percent of positive-control rescue, neutral wells zero | protection from apoptosis, % (test concentration not listed) | hit rate 0.8% among 300,000 | AID 435005, 2010;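 active = Every replicate reaches about 75%, or at least half do and their mean reaches it too, limit read from the data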;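 note: higher means more ATP so stronger rescue from cytokine killing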
PfHsp90 set2 = growth inhibition of PfHsp90-expressing yeast, primary screen, antimalarial PfHsp90 inhibitor project, S. cerevisiae, BacTiter-Glo luminescence, single point, set 2 | BacTiter-Glo ATP, 48 h; yeast lacking PDR1 and PDR3 efflux regulators | hit rate 0.32% among 310,000 | inhibition, % at 9.4 µM | AID 504621, 2011;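 active = every replicate shows inhibition above about 80%, whatever the replicate mean, limit read from the data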
HIF activator = HIF pathway transcriptional activators, primary screen, cell-based, U2OS HRE-luciferase, luminescence; U2OS HRE-luciferase reporter; normalized: DMSO 0%, desferrioxamine 100%; activation, % at 7.5 µM (by protocol); hit rate 0.32% among 300,000; AID 1910, 2009;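 active = mean activation of at least 10% of the iron chelator positive control signal, with at least half of replicates also reaching 10%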
Each line names hits and unclear results; the compound was inactive in the other large screens.

Cc1[nH]c2ccccc2c1C(=O)C(C)OC(=O)C1CCC1 (stereo not drawn)	none (no result: CSC inhib)
O=S1(=O)N=C(Nc2ccc(N3CCOCC3)c(Cl)c2)c2ccccc21	SKKanGAS inh 50
COC(=O)[C@@]1(Cc2ccc(OC)cc2)[C@@H]2C(=CC(=O)[C@H]2CC(=O)C(=O)N(C)C)CN1C(=O)c1ccccc1	none (no result: T cruzi inh, SKKanGAS inh, PfHsp90 set2, HIF activator)
CC(C)(C)N(Cc1ccccc1)C(=O)c1cc2ccccc2o1	CSC inhib 78.2
Cc1c(-c2cccc(Cl)c2)nc2ccccc2c1C(=O)OC/C(O)=C(\C#N)c1nc2ccccc2[nH]1	CSC inhib 97.7, SKKanGAS inh 57.6, Beta cell apopt 97.2
Cc1cccc(N2C(=O)C(Oc3ccc(Cl)cc3Cl)C2C(=O)O)c1C (stereo not drawn)	none
CCOC(=O)c1c(C)[nH]c(C(=O)OCC(=O)NC(C)(C)C)c1C	Beta cell apopt 86
Cc1cc(Nc2nc3ccccc3nc2Cl)n(-c2ccc([N+](=O)[O-])cc2)n1	T cruzi inh 55, Beta cell apopt 77
CCc1ccc(CNC(=O)c2ccc(NC(=O)C3=CSCCO3)cc2)cc1	none (no result: Beta cell apopt)
Cc1cccc(/C=N/NC(=O)Cc2ccc(Cl)cc2)c1O	SKKanGAS inh 107.4 (no result: Beta cell apopt)
Nc1nc(SCc2ccccn2)c2ncn(C3OC(CO)C(O)C3O)c2n1 (stereo not drawn)	none (no result: T cruzi inh, CSC inhib, SKKanGAS inh, Beta cell apopt, HIF activator)
COC(=O)[C@H](Cc1ccccc1)[C@@H](C)OS(N)(=O)=O	none (no result: Beta cell apopt, PfHsp90 set2)
Cc1ccc(-c2c(C#N)c(N)n3c(nc4ccccc43)c2C#N)cc1	SKKanGAS inh 52, Beta cell apopt 80 (no result: PfHsp90 set2)
COc1ccc(Cc2noc(CN3CCCN(Cc4ccc(F)cc4)CC3)n2)cc1OC	T cruzi inh 78.4
NC(=N\N=CCc1ccccc1)/C(N)=N/N=CCc1ccccc1	none (no result: T cruzi inh, CSC inhib, SKKanGAS inh, Beta cell apopt, HIF activator)
CC(C)n1cc(CN2CCCC(CNS(=O)(=O)c3cccc4cccnc34)C2)cn1 (stereo not drawn)	T cruzi inh 64 (no result: Beta cell apopt)
O=C(NCCc1ccccc1)c1cc(-c2ccccc2)c(N2CCOCC2)s1	CSC inhib 80.6
CCOc1ccccc1NC(=O)c1ccc(C(=O)Nc2ccccc2OCC)nc1	none
CN(C)CCCN(C(=O)c1ccc(S(=O)(=O)N(C)Cc2ccccc2)cc1)c1nc2cc3c(cc2s1)OCO3	Beta cell apopt 114
CCC(=C(c1ccc(OC)cc1)c1ccc(OC)cc1)c1cn(CC(O)CN2CCN(C)CC2)c2ccccc12 (stereo not drawn)	CSC inhib 107 (no result: T cruzi inh, SKKanGAS inh, HIF activator)
CCCOc1ccc(-c2nc(N3CCN(CC)CC3)c3ccccc3n2)cc1	CSC inhib 88.2
Cc1ccc(C(=O)N/C(=C\c2ccco2)C(=O)N2CCOCC2)cc1C	none
Cc1ccc(C(=O)Nc2cccc([N+](=O)[O-])c2)cc1S(=O)(=O)Nc1ccc(NC(=O)c2ccccc2)cc1	HIF activator 139.9
N#C/C(=C(/O)CCl)c1nc2ccccc2[nH]1	CSC inhib 79.0
O=C(O)C(c1ccccc1)C1CCCCC1O (stereo not drawn)	none (no result: T cruzi inh, CSC inhib, SKKanGAS inh, Beta cell apopt, HIF activator)
CC(Oc1ccccc1)C(=O)NNC(=O)c1ccccn1 (stereo not drawn)	none
CCN(C(=O)COC(=O)CCOc1cc(C)ccc1C)c1c(N)n(Cc2ccccc2)c(=O)[nH]c1=O	none (no result: T cruzi inh, CSC inhib, SKKanGAS inh, Beta cell apopt, HIF activator)
C=C(C)C(=O)N1CC2(CC(c3cccc(NC(=O)COc4ccc(Cl)cc4)c3)=NO2)C[C@@H]1C(N)=O (stereo partly drawn)	Beta cell apopt 104
C=CCNC(=O)CN(Cc1ccccc1)S(=O)(=O)c1ccccc1	none
Cc1ccc(CCN2CC(C(=O)NCCCN(C)Cc3ccccc3)CC2=O)cc1 (stereo not drawn)	T cruzi inh 62.8
O=C(NNC(=O)c1ccc(Cl)c(Cl)c1)c1ccncc1	none (no result: PfHsp90 set2)
CN(C)C(=O)/C(=C/c1cn(-c2ccccc2)nc1-c1cccc([N+](=O)[O-])c1)NC(=O)c1ccccc1	none (no result: CSC inhib, PfHsp90 set2)
COC(=O)Nc1ccc(S(=O)(=O)N2CCCc3cccc(O)c32)cc1	none
Cc1c(Cl)cccc1NC(=S)N=Nc1c(O)n(CN2CCOCC2)c2ccccc12	T cruzi inh 63, PfHsp90 set2 107 (no result: SKKanGAS inh)
CC(NC(=O)/C(C#N)=C/c1ccc([N+](=O)[O-])o1)c1ccccc1 (stereo not drawn)	SKKanGAS inh 57.5 (no result: CSC inhib)
O=[N+]([O-])c1cc(Br)c2nsnc2c1N1CCOCC1	none (no result: CSC inhib, Beta cell apopt)
Cn1nc(C(=O)NNC(=O)c2ccccc2Br)c2ccccc2c1=O	none (no result: T cruzi inh, CSC inhib, SKKanGAS inh, Beta cell apopt, HIF activator)
CCc1nnc(NC(=O)c2ccc(S(=O)(=O)N(C)c3ccccc3)cc2)o1	SKKanGAS inh 52
Cc1c(CC(=O)O)c(=O)oc2c(C)c3occ(-c4ccccc4)c3cc12	none
COCc1nnc(NC(=O)c2ccc(S(=O)(=O)N3CCCCCC3)cc2)o1	none
CCC(CC)NC(=O)Nc1cccc(C)c1C	none
CCOc1ccc(CN2CCN(Cc3cc4ccccc4[nH]3)CC2CCO)cc1 (stereo not drawn)	T cruzi inh 60 (no result: CSC inhib, Beta cell apopt)
COc1ccc(NC(=O)Cn2nc(C(=O)O)c3ccccc3c2=O)cc1OC	none
O=C(NC1CCCC1)C(c1ccncc1)N(C(=O)Cc1cccs1)c1cccc(F)c1 (stereo not drawn)	none (no result: CSC inhib)
Cn1cc(C(=O)Nc2ccc(Cl)cc2)c(C(F)(F)F)n1	none (no result: PfHsp90 set2)
O=C(CSc1ccc(F)cc1)NC12CC3CC(CC(C3)C1)C2	none
CNC[C@H](CC1CCCCC1)NC[C@H](Cc1ccccc1)NCCC12CC3CC(CC(C3)C1)C2	SKKanGAS inh 98.1, Beta cell apopt 114.3
COc1ccc(CNN2CCCCC2C(=O)Nc2ccc(OC)c(OCC(C)C)c2)cc1OC (stereo not drawn)	T cruzi inh 57.5
COc1ccc(CS(=O)(=O)/C(Cl)=C(/Cl)C(=O)Nc2ccc(OC)nc2)cc1	CSC inhib 109
O=C(Nc1ccncc1)c1ccc(Cl)c(Cl)c1	T cruzi inh 62
C=CCn1c(O)c(N=NC(=O)CNC(=O)/C=C/c2ccco2)c2ccccc21	none
O=C(O)CSc1cc(NS(=O)(=O)c2ccc(Cl)cc2)c2ccccc2c1O	none
O=c1cc(-c2c(F)c(F)c(F)c(F)c2F)oc2c(F)c(F)c(F)c(F)c12	T cruzi inh 60.6, CSC inhib 101.0, Beta cell apopt 106.8 (no result: PfHsp90 set2)
Cc1cccc(CSc2nc3c(c(-c4cccs4)c2C#N)CN(C)CC3)c1	T cruzi inh 57.5 (no result: Beta cell apopt)
CCn1cc(Cl)c(C(=O)N2N=C(c3ccc4ccccc4c3)CC2c2ccccc2O)n1 (stereo not drawn)	T cruzi inh 55.9, SKKanGAS inh 50.2
C=CCn1c(O)c(N=NC(=S)Nc2ccccc2F)c2ccccc21	SKKanGAS inh 101
CC(=O)N(C)c1ccc(N=Cc2cc3c(cc2[N+](=O)[O-])OCO3)cc1	none
O=C(c1nc2ccc(Cl)cn2c1CN1CCC(CO)CC1)N1CCc2ccccc2C1	SKKanGAS inh 52 (no result: Beta cell apopt)
O=C(CCc1nc(-c2ccc(Cl)cc2)no1)NC1CCCCC1	none
COc1cc(C(=O)NCC(=O)N/N=C/c2ccccn2)cc(OC)c1OC	none

Bioassay records: PubChem, Broad Institute
